{"source": "paper PMC3822768", "about": "(Bioorganic & medicinal chemistry, 2013)", "assay_type_in_all_cases": "cell-based, Human", "key": {"[1]": {"test_system": "cancer cell lines", "test": "MTT growth inhibition assay, summary over the cancer cell line panel", "conditions": "48 h; for cytotoxicity against the cancer cell lines: MTT"}, "[2]": {"test_system": "H460 cells", "test": "Cell cycle analysis by propidium iodide staining and flow cytometry, H460", "conditions": "H460, 1.0, 2.5, 5.0 µM, 24 h", "method_in_brief": "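After 24 h exposure to test compound at 1.0, 2.5 or 5.0 µM, H460 cells were washed in PBS and fixed overnight in 70% ice-cold ethanol at −20 °C. They were then stained in the dark for 30 min with 0.1% Triton X-100, 0.2 mg/mL RNase and 20 µg/mL propidium iodide. DNA content was measured by flow cytometry and histograms were modelled for phase distribution.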"}, "[3]": {"test_system": "HL-60 cells", "test": "Hoechst 33258 staining", "conditions": "HL-60, 0.25-1.0 µM, 24 h", "method_in_brief": "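HL-60 cells seeded at 1×10⁵ per well and incubated 24 h with test compound at 0.25, 0.5 and 1.0 µM. After phase-contrast imaging, nuclei stained with Hoechst 33258 (5 µg/mL, 10 min), washed twice with PBS and fixed in 4% PFA/PBS for 10 min at 25 °C. Apoptotic chromatin condensation or fragmentation assessed; fluorescence at ex 365/em 460 nm.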"}, "[4]": {"test_system": "H460 cells", "test": "Hoechst 33258 staining", "conditions": "H460, 1.0-5.0 µM, 24 h", "method_in_brief": "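H460 cells plated at 5×10⁴ per well and exposed to test compound at 1.0, 2.5 and 5.0 µM for 24 h. Cells photographed under phase contrast, then stained with 5 µg/mL Hoechst 33258 for 10 min, washed twice in PBS and fixed in 4% PFA/PBS for 10 min at 25 °C. Nuclei scored for chromatin condensation or fragmentation; fluorescence read at ex 365/em 460 nm.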"}, "[5]": {"test_system": "cyclin B1, CDK1, caspase 3 in HL-60 cells", "test": "Western blot of cyclin B1, CDK1 and caspase 3, HL-60", "conditions": "HL-60, 24 h", "method_in_brief": "(§1)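 Cells grown in RPMI-1640 with 10% FBS at 37 °C, 5% CO₂, then treated with test compound at graded concentrations for 24 h. Harvested cells lysed on ice for 30 min and spun at 12,000 g for 20 min. Protein quantified by Bradford, denatured in Tris-HCl pH 6.8/DTT/SDS loading buffer, run on 10% SDS-PAGE and transferred to nitrocellulose. Detection by chemiluminescence, with β-actin as loading control.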"}, "[6]": {"test_system": "cyclin B1, CDK1, caspase 3 in H460 cells", "test": "Western blot of cyclin B1, CDK1 and caspase 3, H460", "conditions": "H460, 24 h", "method_in_brief": "as §1"}}}
{"smiles": "O=c1cc(-c2ccccc2F)c2cc3c(cc2[nH]1)OCO3", "note": "[Compound 12l, 4-(2-Fluorophenyl)-6,7-methylenedioxyquinolin-2(1H)-one]", "values": [{"measurement": "cytotoxicity against the cancer cell lines", "setting": "[1]", "value": "weak cytotoxicity"}]}
{"smiles": "COc1cc(-c2cc(=O)[nH]c3cc4c(cc23)OCO4)cc(OC)c1OC", "note": "[Compound 12k, 6,7-Methylenedioxy-4-(3,4,5-trimethoxyphenyl)quinolin-2(1H)-one]", "values": [{"measurement": "IC50", "setting": "[1]; Homo sapiens, read-out: IC50 range over cancer cell lines", "value": "0.93 to 7.6", "unit": "µM"}]}
{"smiles": "O=c1cc(-c2ccc(F)cc2)c2cc3c(cc2[nH]1)OCO3", "note": "[Compound 12n, 4-(4-Fluorophenyl)-6,7-methylenedioxyquinolin-2(1H)-one]", "values": [{"measurement": "cytotoxicity against the cancer cell lines", "setting": "[1]", "value": "weak cytotoxicity"}]}
{"smiles": "COc1ccc(-c2cc(=O)[nH]c3cc4c(cc23)OCO4)c(OC)c1", "note": "[Compound 12e, 6,7-Methylenedioxy-4-(2,4-dimethoxyphenyl)quinolin-2(1H)-one]", "values": [{"measurement": "percentage of G2/M cells", "setting": "[2]", "value": "increased"}, {"measurement": "apoptotic morphology by Hoechst 33258 staining", "setting": "[3]", "value": "typical apoptotic characteristics"}, {"measurement": "apoptotic morphology by Hoechst 33258 staining", "setting": "[4]", "value": "typical apoptotic characteristics"}, {"measurement": "CDK1 protein expression level", "setting": "[5]", "value": "decreased in a concentration-dependent manner"}, {"measurement": "caspase 3 cleavage (17 kDa)", "setting": "[5]", "value": "induced caspase 3 cleavage"}, {"measurement": "cyclin B1 protein expression", "setting": "[5]", "value": "transient increase followed by a decrease"}, {"measurement": "CDK1 protein expression level", "setting": "[6]", "value": "increased in a concentration-dependent manner"}, {"measurement": "caspase 3 cleavage (17 kDa)", "setting": "[6]", "value": "induced caspase 3 cleavage"}]}
{"smiles": "O=c1cc(-c2cccc(F)c2)c2cc3c(cc2[nH]1)OCO3", "note": "[Compound 12m, 4-(3-Fluorophenyl)-6,7-methylenedioxyquinolin-2(1H)-one]", "values": [{"measurement": "cytotoxicity against the cancer cell lines", "setting": "[1]", "value": "weak cytotoxicity"}]}
{"smiles": "O=c1cc(-c2ccccc2)c2cc3c(cc2[nH]1)OCO3", "note": "[Compound 12a, 6,7-Methylenedioxy-4-phenylquinolin-2(1H)-one]", "values": [{"measurement": "cytotoxicity against the cancer cell lines", "setting": "[1]", "value": "poor cytotoxicity"}]}
